{"source": "ChEMBL document CHEMBL1139810", "about": "“Novel anti-infection agents: small-molecule inhibitors of bacterial transcription factors” (Bioorg Med Chem Lett, 2007)", "key": {"Escherichia coli [1]": {"test_system": "Escherichia coli", "test": "Inhibition of Escherichia coli SoxS binding to DNA at 50 ug/mL"}, "Staphylococcus aureus": {"test_system": "Staphylococcus aureus", "test": "Antimicrobial activity against antibiotic-susceptible Staphylococcus aureus RN450", "format": "functional"}, "[2]": {"biological_target": "T1, HTH-type transcriptional regulator ExsA (Pseudomonas aeruginosa (strain ATCC 15692 / PAO1 / 1C / PRS 101 / LMG12228), UniProt P26993)", "T1 sequence (P26993 whole entry)": "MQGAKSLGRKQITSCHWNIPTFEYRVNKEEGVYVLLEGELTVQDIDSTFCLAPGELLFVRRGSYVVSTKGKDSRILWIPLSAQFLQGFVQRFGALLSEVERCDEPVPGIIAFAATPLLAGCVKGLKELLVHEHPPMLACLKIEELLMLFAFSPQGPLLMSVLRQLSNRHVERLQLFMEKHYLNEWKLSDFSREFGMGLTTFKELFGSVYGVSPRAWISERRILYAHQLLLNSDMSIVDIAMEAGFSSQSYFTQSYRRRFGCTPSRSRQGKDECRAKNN", "test": "Inhibition of Pseudomonas aeruginosa ExsA binding to DNA"}, "Escherichia coli [3]": {"test_system": "Escherichia coli", "test": "Inhibition of Escherichia coli Rob binding to DNA", "format": "functional, organism-based"}, "[4]": {"test": "Inhibition of Salmonella Typhimurium Rma binding to DNA", "design": "species or system Salmonella enterica subsp. enterica serovar Typhimurium"}, "Escherichia coli [5]": {"test_system": "Escherichia coli", "test": "Antimicrobial activity against antibiotic-susceptible Escherichia coli ML308-225", "format": "functional"}, "[6]": {"test": "Inhibition of Escherichia coli SoxS binding to DNA"}, "Escherichia coli [7]": {"test_system": "Escherichia coli", "test": "Inhibition of Escherichia coli SoxS binding to DNA at 25 ug/mL"}, "Escherichia coli [8]": {"test_system": "Escherichia coli", "test": "Reduction of colony formation in urinary tract infection mouse model assessed per gram of kidney at 10 mg/kg, ip", "format": "functional", "settings": "route intraperitoneal"}, "[9]": {"test": "Inhibition of Proteus mirabilis PqrA binding to DNA"}, "[10]": {"test": "Inhibition of Escherichia coli MarA binding to DNA", "summary_of_the_method": "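Binding of the 6-His-tagged Mar protein (20 nM) to biotinylated double-stranded target DNA (2 nM) was measured with test compound on streptavidin-coated wells. After washing, retained protein was read by luminescence, and inhibition appeared as signal loss. Selected compounds were also incubated with DNA and run on agarose gels to check whether they altered DNA structure.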"}}}
{"smiles": "COc1ccc(-c2nc3ccc([N+](=O)[O-])cc3n2O)cc1", "values": [{"measurement": "inhibition", "setting": "Escherichia coli [1]", "value": 12, "unit": "%"}]}
{"smiles": "On1c(-c2ccccc2)nc2ccc(C(F)(F)F)cc21", "values": [{"measurement": "inhibition", "setting": "Escherichia coli [1]", "value": 26, "unit": "%"}]}
{"smiles": "O=[N+]([O-])c1ccc2nc(-c3ccc(Oc4ccccc4)cc3)n(O)c2c1", "values": [{"measurement": "inhibition", "setting": "Escherichia coli [1]", "value": 14, "unit": "%"}]}
{"smiles": "CN(C)c1ccc(-c2nc3ccc([N+](=O)[O-])cc3n2O)cc1", "values": [{"measurement": "inhibition", "setting": "Escherichia coli [1]", "value": 75, "unit": "%"}]}
{"smiles": "NCCOn1c(-c2ccccc2)nc2ccc([N+](=O)[O-])cc21", "values": [{"measurement": "inhibition", "setting": "Escherichia coli [1]", "value": 0, "unit": "%"}]}
{"smiles": "CC(C)(C)c1ccc2nc(-c3ccccc3)n(O)c2c1", "values": [{"measurement": "inhibition", "setting": "Escherichia coli [1]", "value": 0, "unit": "%"}]}
{"smiles": "CCCOn1c(-c2ccccc2)nc2ccc([N+](=O)[O-])cc21", "values": [{"measurement": "inhibition", "setting": "Escherichia coli [1]", "value": 0, "unit": "%"}]}
{"smiles": "O=C(Nc1ccc(-c2nc3ccc([N+](=O)[O-])cc3n2O)cc1)c1ccc(F)cc1", "values": [{"measurement": "MIC", "setting": "Staphylococcus aureus", "value": "> 64", "unit": "mg/L"}, {"measurement": "IC50", "setting": "[2]", "value": 4, "unit": "µM"}, {"measurement": "IC50", "setting": "Escherichia coli [3]", "value": 4.7, "unit": "µM"}, {"measurement": "IC50", "setting": "[4]", "value": 4.9, "unit": "µM"}, {"measurement": "MIC", "setting": "Escherichia coli [5]", "value": "> 64", "unit": "mg/L"}, {"measurement": "IC50", "setting": "[6]", "value": 2.8, "unit": "µM"}]}
{"smiles": "C/C(=N/O)c1ccc2nc(-c3ccccc3)n(O)c2c1", "values": [{"measurement": "inhibition", "setting": "Escherichia coli [1]", "value": 38, "unit": "%"}]}
{"smiles": "N#Cc1ccc2nc(-c3ccccc3)n(O)c2c1", "values": [{"measurement": "inhibition", "setting": "Escherichia coli [1]", "value": 30, "unit": "%"}]}
{"smiles": "CC(=O)Nc1ccccc1-c1nc2ccc([N+](=O)[O-])cc2n1O", "values": [{"measurement": "inhibition", "setting": "Escherichia coli [1]", "value": 31, "unit": "%"}]}
{"smiles": "On1c(-c2ccccc2)nc2ccccc21", "values": [{"measurement": "inhibition", "setting": "Escherichia coli [1]", "value": 0, "unit": "%"}]}
{"smiles": "O=[N+]([O-])c1ccc2nc(-c3ccc(O)cc3)n(O)c2c1", "values": [{"measurement": "inhibition", "setting": "Escherichia coli [1]", "value": 35, "unit": "%"}]}
{"smiles": "Cc1ccc(C(=O)Nc2ccc(-c3nc4ccc([N+](=O)[O-])cc4n3O)cc2)cc1", "values": [{"measurement": "MIC", "setting": "Staphylococcus aureus", "value": "> 64", "unit": "mg/L"}, {"measurement": "MIC", "setting": "Escherichia coli [5]", "value": "> 64", "unit": "mg/L"}, {"measurement": "IC50", "setting": "[6]", "value": 10, "unit": "µM"}]}
{"smiles": "NC(=O)c1ccc2nc(-c3ccccc3)n(O)c2c1", "values": [{"measurement": "inhibition", "setting": "Escherichia coli [1]", "value": 14, "unit": "%"}]}
{"smiles": "CC(=O)Nc1cccc(-c2nc3ccc([N+](=O)[O-])cc3n2O)c1", "values": [{"measurement": "inhibition", "setting": "Escherichia coli [1]", "value": 32, "unit": "%"}]}
{"smiles": "CN(C)c1cccc(-c2nc3ccc([N+](=O)[O-])cc3n2O)c1", "values": [{"measurement": "inhibition", "setting": "Escherichia coli [1]", "value": 30, "unit": "%"}]}
{"smiles": "CC(=O)c1ccc2nc(-c3ccccc3)n(O)c2c1", "values": [{"measurement": "inhibition", "setting": "Escherichia coli [1]", "value": 37, "unit": "%"}]}
{"smiles": "O=[N+]([O-])c1ccc2nc(-c3ccc(Br)cc3)n(O)c2c1", "values": [{"measurement": "inhibition", "setting": "Escherichia coli [1]", "value": 26, "unit": "%"}]}
{"smiles": "O=C(Nc1ccc(-c2nc3ccc([N+](=O)[O-])cc3n2O)cc1)c1ccccc1", "values": [{"measurement": "MIC", "setting": "Staphylococcus aureus", "value": "> 64", "unit": "mg/L"}, {"measurement": "inhibition", "setting": "Escherichia coli [7]", "value": 100, "unit": "%"}, {"measurement": "MIC", "setting": "Escherichia coli [5]", "value": "> 64", "unit": "mg/L"}, {"measurement": "inhibition", "setting": "Escherichia coli [1]", "value": 100, "unit": "%"}, {"measurement": "IC50", "setting": "[6]", "value": 17, "unit": "µM"}]}
{"smiles": "COc1ccc(C(=O)Nc2ccc(-c3nc4ccc([N+](=O)[O-])cc4n3O)cc2)cc1", "values": [{"measurement": "CFU", "setting": "Escherichia coli [8]", "value": 1}, {"measurement": "MIC", "setting": "Staphylococcus aureus", "value": "> 64", "unit": "mg/L"}, {"measurement": "MIC", "setting": "Escherichia coli [5]", "value": "> 64", "unit": "mg/L"}, {"measurement": "IC50", "setting": "[6]", "value": 2.5, "unit": "µM"}]}
{"smiles": "CN(C)c1ccc2nc(-c3ccccc3)n(O)c2c1", "values": [{"measurement": "inhibition", "setting": "Escherichia coli [1]", "value": 28, "unit": "%"}]}
{"smiles": "CN(C)c1ccc(C(=O)Nc2ccc(-c3nc4ccc([N+](=O)[O-])cc4n3O)cc2)cc1", "values": [{"measurement": "IC50", "setting": "[9]", "value": 1.4, "unit": "µM"}, {"measurement": "CFU", "setting": "Escherichia coli [8]", "value": 0.5}, {"measurement": "MIC", "setting": "Staphylococcus aureus", "value": "> 64", "unit": "mg/L"}, {"measurement": "IC50", "setting": "[2]", "value": 1.9, "unit": "µM"}, {"measurement": "IC50", "setting": "Escherichia coli [3]", "value": 1.3, "unit": "µM"}, {"measurement": "IC50", "setting": "[4]", "value": 1.8, "unit": "µM"}, {"measurement": "IC50", "setting": "[10]", "value": 1.2, "unit": "µM"}, {"measurement": "MIC", "setting": "Escherichia coli [5]", "value": "> 64", "unit": "mg/L"}, {"measurement": "IC50", "setting": "[6]", "value": 0.82, "unit": "µM"}]}
{"smiles": "O=C(O)c1ccc2nc(-c3ccccc3)n(O)c2c1", "values": [{"measurement": "inhibition", "setting": "Escherichia coli [1]", "value": 12, "unit": "%"}]}
{"smiles": "N#CCOn1c(-c2ccccc2)nc2ccc([N+](=O)[O-])cc21", "values": [{"measurement": "inhibition", "setting": "Escherichia coli [1]", "value": 12, "unit": "%"}]}
{"smiles": "CS(=O)(=O)c1ccc2nc(-c3ccccc3)n(O)c2c1", "values": [{"measurement": "inhibition", "setting": "Escherichia coli [1]", "value": 35, "unit": "%"}]}
{"smiles": "O=C(Nc1ccc(-c2nc3ccc([N+](=O)[O-])cc3n2O)cc1)c1cccc(Cl)c1", "values": [{"measurement": "MIC", "setting": "Staphylococcus aureus", "value": "> 64", "unit": "mg/L"}, {"measurement": "MIC", "setting": "Escherichia coli [5]", "value": "> 64", "unit": "mg/L"}, {"measurement": "IC50", "setting": "[6]", "value": 3.4, "unit": "µM"}]}
{"smiles": "Nc1ccc(-c2nc3ccc([N+](=O)[O-])cc3n2O)cc1", "values": [{"measurement": "inhibition", "setting": "Escherichia coli [1]", "value": 80, "unit": "%"}]}
{"smiles": "CC(=O)Nc1ccc(-c2nc3ccc([N+](=O)[O-])cc3n2O)cc1", "values": [{"measurement": "inhibition", "setting": "Escherichia coli [7]", "value": 58, "unit": "%"}, {"measurement": "inhibition", "setting": "Escherichia coli [1]", "value": 100, "unit": "%"}]}
{"smiles": "O=C(NCc1ccc(-c2nc3ccc([N+](=O)[O-])cc3n2O)cc1)c1ccccc1", "values": [{"measurement": "inhibition", "setting": "Escherichia coli [1]", "value": 44, "unit": "%"}]}
{"smiles": "O=[N+]([O-])c1ccc2nc(-c3ccccc3)n(O)c2c1", "values": [{"measurement": "inhibition", "setting": "Escherichia coli [1]", "value": 38, "unit": "%"}]}
{"smiles": "O=[N+]([O-])c1ccc2nc(-c3ccccc3)n(OCCO)c2c1", "values": [{"measurement": "inhibition", "setting": "Escherichia coli [1]", "value": 0, "unit": "%"}]}
{"smiles": "On1c(-c2ccccc2)nc2ccc(F)cc21", "values": [{"measurement": "inhibition", "setting": "Escherichia coli [1]", "value": 26, "unit": "%"}]}
{"smiles": "COc1ccc2nc(-c3ccccc3)n(O)c2c1", "values": [{"measurement": "inhibition", "setting": "Escherichia coli [1]", "value": 0, "unit": "%"}]}
{"smiles": "O=C(O)CCOn1c(-c2ccccc2)nc2ccc([N+](=O)[O-])cc21", "values": [{"measurement": "inhibition", "setting": "Escherichia coli [1]", "value": 0, "unit": "%"}]}
{"smiles": "COn1c(-c2ccccc2)nc2ccc([N+](=O)[O-])cc21", "values": [{"measurement": "inhibition", "setting": "Escherichia coli [1]", "value": 17, "unit": "%"}]}
{"smiles": "O=C(O)COn1c(-c2ccccc2)nc2ccc([N+](=O)[O-])cc21", "values": [{"measurement": "inhibition", "setting": "Escherichia coli [1]", "value": 14, "unit": "%"}]}
{"smiles": "CCOC(=O)COn1c(-c2ccccc2)nc2ccc([N+](=O)[O-])cc21", "values": [{"measurement": "inhibition", "setting": "Escherichia coli [1]", "value": 0, "unit": "%"}]}
{"smiles": "Nc1cccc(-c2nc3ccc([N+](=O)[O-])cc3n2O)c1", "values": [{"measurement": "inhibition", "setting": "Escherichia coli [1]", "value": 60, "unit": "%"}]}
{"smiles": "Nc1ccccc1-c1nc2ccc([N+](=O)[O-])cc2n1O", "values": [{"measurement": "inhibition", "setting": "Escherichia coli [1]", "value": 2, "unit": "%"}]}
